Here are results for 24 molecules from ChEMBL document CHEMBL4837242, “Discovery of Irbesartan Derivatives as BLT2 Agonists by Virtual Screening” (ACS Med Chem Lett, 2021).

Active and inactive are the calls of the source. No cut-off for these calls is given here.

Data set [1] deals with T1, Type-1 angiotensin II receptor (Homo sapiens, UniProt P30556).
T1 sequence (P30556 whole entry): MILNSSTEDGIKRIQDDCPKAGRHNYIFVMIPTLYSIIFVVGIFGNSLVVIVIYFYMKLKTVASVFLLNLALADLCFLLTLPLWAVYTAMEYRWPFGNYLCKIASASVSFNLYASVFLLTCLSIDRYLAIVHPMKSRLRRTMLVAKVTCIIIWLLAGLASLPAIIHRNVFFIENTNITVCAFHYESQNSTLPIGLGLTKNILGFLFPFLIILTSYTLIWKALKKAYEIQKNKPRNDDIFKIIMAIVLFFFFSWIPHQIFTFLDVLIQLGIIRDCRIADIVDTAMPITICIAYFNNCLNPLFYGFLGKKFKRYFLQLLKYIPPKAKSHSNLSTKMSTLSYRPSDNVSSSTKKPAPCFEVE
The data set can be described thus: Antagonist activity at human AT1 overexpressed in CHO-K1 cells in presence of 10 nM [Val5-angiotensin II measured after 90 mins by HTRF based IP-one assay. The format is functional, cell-based. In outline:
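IP-One assay in antagonist mode, [Val⁵]-angiotensin II held constant at 10 nM; IP-1 accumulation read out. IC₅₀ with SEM from at least two runs (n = 2).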
(In general: TR-FRET usually uses a lanthanide donor and a delayed reading to cut background.)

For data set [2], the target named is T2, Leukotriene B4 receptor 2 (Homo sapiens, UniProt Q9NPC1).
T2 sequence (Q9NPC1 whole entry): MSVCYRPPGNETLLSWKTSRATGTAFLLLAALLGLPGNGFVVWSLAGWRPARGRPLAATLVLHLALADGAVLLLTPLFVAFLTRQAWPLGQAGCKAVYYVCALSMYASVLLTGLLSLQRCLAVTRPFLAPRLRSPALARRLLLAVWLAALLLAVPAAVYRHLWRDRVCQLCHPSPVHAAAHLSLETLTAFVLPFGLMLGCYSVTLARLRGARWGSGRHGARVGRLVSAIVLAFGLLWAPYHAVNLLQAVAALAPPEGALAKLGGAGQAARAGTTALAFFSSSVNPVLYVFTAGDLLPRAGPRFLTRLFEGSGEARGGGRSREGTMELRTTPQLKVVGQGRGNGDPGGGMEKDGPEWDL
Nature of the data set: Agonist activity at human BLT2 overexpressed in CHO-K1 cells assessed as accumulation of inositol monophosphate measured after 90 mins by HTRF assay. The format is functional, cell-based.

Data set [3] has as its target Leukotriene B4 receptor 1 (Homo sapiens) (UniProt Q15722). Nature of the data set: Agonist activity at human BLT1 overexpressed in CHO-K1 cells assessed as accumulation of inositol monophosphate measured after 90 mins by HTRF assay. The format is functional, cell-based. In outline:
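IP-One accumulation assay run in agonist mode, read-out inositol monophosphate as a measure of Gq activation; LTB₄ as reference agonist and positive control. EC₅₀ determinations done at least twice (n = 2).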

The test system of data set [4] is HCT-116. Nature of the data set: Induction of cell proliferation in human HCT-116 cells at 0.03 uM measured after 24 hrs by celltiter blue reagent based fluorescent assay. The format is functional. A digest of the protocol:
(§1)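 HCT116 seeded at 5 × 10³ cells/well, grown 72 h, then treated 24 h with compound alone or with BLT2 antagonist Ly255283 (1 μM); CellTiterBlue added for the final 4 h, resorufin fluorescence read. Mean ± SEM, n = 3.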
In general terms: Alamar Blue is a resazurin reagent that responds to reducing activity.

In a further data set the test system is HepG2. The data set can be described thus: (§2) Cytotoxicity against human HepG2 cells assessed as cell survival rate at 50 uM measured after 3 days by Celltiter-glo assay relative to control. The format is cell-based. The settings on record: hepg2, 72 h, 50 µM. A digest of the protocol:
(§3)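 Hep-G2 cells exposed to 50 μM compound for 3 days; ATP content measured by CellTiter-Glo luminescence as an index of metabolic activity and survival; live rate expressed as percent of DMSO control.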
(In ATP-based viability assays light output follows the ATP content of the culture.)

A short description of data set [5]: as §2. The format is cell-based. The settings on record: HepG2 cells, read-out: Activity. In outline: as §3
The test system of data set [6] is HCT-116. Nature of the data set: Induction of cell proliferation in human HCT-116 cells at 0.1 to 1 uM measured after 24 hrs by celltiter blue reagent based fluorescent assay. The format is functional. In outline: as §1

In general, IC50 refers to the concentration that gives 50% inhibition. In general, EC50 refers to the concentration at which the effect is half-maximal.

Chain of Leukotriene B4 receptor 1 (Homo sapiens) (Q15722 whole entry): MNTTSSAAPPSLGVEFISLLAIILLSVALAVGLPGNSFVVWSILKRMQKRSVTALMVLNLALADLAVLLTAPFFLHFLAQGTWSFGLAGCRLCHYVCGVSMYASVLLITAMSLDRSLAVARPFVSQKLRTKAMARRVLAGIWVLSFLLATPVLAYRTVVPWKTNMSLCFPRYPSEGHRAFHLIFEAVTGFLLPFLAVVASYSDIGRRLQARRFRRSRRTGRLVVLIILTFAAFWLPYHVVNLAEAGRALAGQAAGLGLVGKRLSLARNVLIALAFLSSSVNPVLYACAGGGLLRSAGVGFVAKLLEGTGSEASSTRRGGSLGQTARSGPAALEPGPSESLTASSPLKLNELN

With `CCCCC1=NC(C)(C(C)C)C(=O)N1Cc1ccc(-c2ccccc2-c2nnn[nH]2)cc1` (stereo not given), the IC50 in data set [1] (read-out: IC50) was determined as 15 nM. The EC50 in data set [2] (read-out: EC50) was determined as 67.6 nM. Further, the result in data set [3] was inactive. For the same molecule, the outcome in the data set with HCT-116 [4] was Active. Also, the Activity entry in the data set with HepG2 is on record as “Non-Toxic”.

Regarding `O=C(O)c1ccccc1-c1ccc(CN2C(=O)C3(CCCC3)N=C2c2ccccc2)cc1`, the IC50 in data set [1] (read-out: IC50) was greater than 10000 nM. For the same molecule, the EC50 result in data set [2] (cho-k1) was “Not Active”. Moreover, the outcome in data set [3] was inactive. Also, in the data set with HepG2, the Activity entry is on record as “Non-Toxic”.

With `CSc1ccc(C(=O)/C=C/c2cc(C)c(OC(C)(C)C(=O)O)c(C)c2)cc1` [ELAFIBRANOR], in data set [2] (cho-k1), the EC50 result is given as “Not Active”.

For the molecule `O=C(O)COc1ccc(C(=O)c2cccs2)c(Cl)c1Cl`, in data set [2] (cho-k1), the EC50 result is listed as “Not Active”.

As to `CCCC[C@H]1N(Cc2ccc(-c3ccccc3-c3nnn[nH]3)cc2)C(=O)[C@H]2CCCN21`, the IC50 in data set [1] (read-out: IC50) is 10000 nM. For the same molecule, the EC50 in data set [2] (read-out: EC50) is 7500 nM. For the same molecule, the outcome in data set [3] was inactive. Also, in data set [5], the viability at 72 h, 50 µM worked out at 88%.

In the case of `CCCCC(=O)N(Cc1ccc(-c2ccccc2-c2nnn[nH]2)cc1)[C@H](C(=O)O)C(C)C`, the EC50 in data set [2] (read-out: EC50) worked out at 16000 nM.

On to `CCCCC1NC(C)(C)C(=O)N1Cc1ccc(-c2ccccc2-c2nnn[nH]2)cc1` (stereo not given), for which the IC50 in data set [1] (read-out: IC50) stood at 390 nM. Further, the viability at 72 h, 50 µM in data set [5] is 77%.

For `O=C(O)c1ccccc1-c1ccc(CN2C(=O)C3(CCCC3)N=C2CCc2ccccc2)cc1`, the IC50 result in data set [1] (cho-k1) is “Not Active”. For the same molecule, in data set [2] (cho-k1), the EC50 entry is “Not Active”. For the same molecule, the result in data set [3] was inactive. For the same molecule, the Activity entry in the data set with HepG2 is “Non-Toxic”.

Turning to `O=C(O)Cn1c2c(c3cc(F)ccc31)CN(C(=O)c1cccc3ccccc13)CC2` [SETIPIPRANT], the EC50 result in data set [2] (cho-k1) is given as “Not Active”.

For `CCOc1nc2cccc(C(=O)O)c2n1Cc1ccc(-c2ccccc2-c2noc(=O)[nH]2)cc1` [AZILSARTAN], the EC50 entry in data set [2] (cho-k1) is recorded as “Not Active”.

Consider `CCCCC1=NC(C)(c2ccccc2)C(=O)N1Cc1ccc(-c2ccccc2-c2nnn[nH]2)cc1` (stereo not given), for which the IC50 in data set [1] (read-out: IC50) worked out at 25 nM. Also, the 50% effective concentration (EC50) in data set [2] (read-out: EC50) was 550 nM. For the same molecule, the result in data set [3] was inactive. The viability at 72 h, 50 µM in data set [5] was found to be 56%.

`O=C(O)c1ccccc1-c1ccc(CN2C(=O)C3(CCCC3)N=C2Cc2ccccc2)cc1`: the IC50 in data set [1] (read-out: IC50) is 8650 nM. Also, the viability at 72 h, 50 µM in data set [5] is 79%.

As for `CCCCC1=NC(C)(C)C(=O)N1Cc1ccc(-c2ccccc2-c2nnn[nH]2)cc1`, in data set [1] (read-out: IC50), the IC50 came to 32 nM. In data set [2] (read-out: EC50), the EC50 came to 8140 nM. For the same molecule, the outcome in data set [3] was inactive. The viability at 72 h, 50 µM in data set [5] was found to be 56%.

Regarding `C[C@H](CCC(=O)O)[C@H]1CC[C@H]2[C@@H]3[C@H](O)C[C@@H]4C[C@H](O)CC[C@]4(C)[C@H]3CC[C@]12C` [CHENODIOL], the EC50 entry in data set [2] (cho-k1) is “Not Active”.

With `CC(C(=O)O)c1ccc2c(c1)CC(=O)c1ccccc1S2` (stereo not given) [ZALTOPROFEN], the concentration giving a half-maximal response (EC50) result in data set [2] (cho-k1) was “Not Active”.

With `CCCC[C@@H]1N(Cc2ccc(-c3ccccc3-c3nnn[nH]3)cc2)C(=O)[C@@H]2CCCN12`, the IC50 in data set [1] (read-out: IC50) worked out at 1010 nM. In addition, in data set [2] (cho-k1), the EC50 entry is “Not Active”. Moreover, the result in data set [3] was inactive. Further, the viability at 72 h, 50 µM in data set [5] was 89%.

Regarding `CCc1cc(C(C)=O)c(O)cc1OCCCCCC(C)(C)c1nn[nH]n1`, the result with HCT-116 [6] was inactive.

Take `CCCCC1(C2CCCC2)Cc2cc(OCCCC(=O)O)c(Cl)c(Cl)c2C1=O` (stereo not given): in data set [2] (cho-k1), the EC50 entry is “Not Active”.

As for `CCCCC1=NC2(CCCC2)C(=O)N1Cc1ccc(-c2ccccc2C(=O)O)cc1`, in data set [1] (read-out: IC50), the IC50 stood at 190 nM.

With `CCCCC1=NC2(CCCC2)C(=O)N1Cc1ccc(-c2ccccc2-c2nnn[nH]2)cc1` [IRBESARTAN], the EC50 in data set [2] (read-out: EC50) is 410 nM. For the same molecule, the outcome in data set [3] was inactive. The molecule also had an Activity with HCT-116 [4] of 88%.

As for `CCOc1nc2cccc(C(=O)O)c2n1Cc1ccc(-c2ccccc2-c2nnn[nH]2)cc1`, the EC50 in data set [2] (read-out: EC50) was determined as 15000 nM.

Regarding `CCCCC(=O)N(Cc1ccc(-c2ccccc2C(=O)O)cc1)c1ccccc1`, in the data set with HCT-116 [4], the result was Active.

For `CCCCC1=NC2(CCCCC2)C(=O)N1Cc1ccc(-c2ccccc2C(=O)O)cc1`, the IC50 in data set [1] (read-out: IC50) worked out at 155 nM. Further, the EC50 in data set [2] (read-out: EC50) amounted to 860 nM. In data set [3], the outcome was inactive.

`CCCCC1NC(=O)C2(CCCC2)N1Cc1ccc(-c2ccccc2C(=O)O)cc1` (stereo not given): the IC50 in data set [1] (read-out: IC50) is 7750 nM. The EC50 in data set [2] (read-out: EC50) came out at 24200 nM. In data set [3], the result was inactive. In addition, the Activity result in the data set on HepG2 is listed as “Non-Toxic”.
